Experimental data taken from PubChem BioAssay.
The source made the active and inactive calls.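 Rule for the calls, unless noted: active = viability at or under a set limit in both replicates, limit being median viability minus 3 SD (cut at about 48% in these data, passing the limit was not always enough); inconclusive = at or under the limit in just one replicate; inactive = at or above the limit in both replicates.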

Legend:
[1] = SK-BR-3 cell growth inhibitors, pilot screen, 24 h, human (AID 572;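 active = viability at or below 10% of carrier control in both of two separate runs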;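 note: compound exposure lasted between 18 and 24 h rather than exactly 24 h; 100% = carrier-treated control wells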); conditions: SK-BR-3 viability, CellTiter-Glo luminescence, at 10 µM, stronger effect = lower value
[2] = HUVEC growth inhibition – cell-based, human, primary screen (AID 575;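 active = viability at or below 30% in both replicate assays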;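 note: 100% = median of untreated cell wells with 0.1% DMSO on each plate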); conditions: HUVEC proliferation, CellTiter-Glo luminescence, 72 h; at 10 µM; stronger effect = lower value
In short: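 material = primary HUVEC, no more than 12 passages | input = 1250 cells per well | controls = vehicle and MePR control wells | measured by = CTG luminescence | times = 72 h compound incubation | format = collagen-coated 384-well format | read-out = % viability vs DMSO wells | doses = single 10 µM dose, 0.1% DMSO, from 5x medium stock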

[3] = growth inhibitors of H69AR lung tumor, primary screen, human, duplicate replicates (AID 580); conditions: H69AR lung tumor cells viability, ATP luminescence, 72 h; at 10 µM; stronger effect = lower value;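 note: 100% = mean luminescence of untreated wells and 0% = no signal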
[4] = reversal of MRP1-mediated doxorubicin resistance, pilot screen, H69AR cells, doxorubicin co-treatment (AID 601;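 active = viability loss from added drug above about 55%, and viability with drug at most 40%, in both replicates, limit read from the data, passing the limit was not always enough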); conditions: CellTiter-Glo, 72 h, at 10 µM; for differential viability (reversal): stronger effect = higher value
[5] = 384-well plate pilot, post-Golgi transport modulator project, inhibition of yeast transport mutant growth (AID 636; in the data active = inhibition above about 31%); conditions: absorbance 615 nm, about 18 h, stronger effect = higher value
[6] = growth suppression of yeast trafficking mutant, preliminary HTS, modulators of trafficking downstream of Golgi apparatus project, 1536-format plate, OD 615 nm (AID 637; in the data active = inhibition above about 30%); conditions: yeast transport mutant growth, absorbance 615 nm, 18 h; stronger effect = higher value
[7] = H69AR cells + 2 uM doxorubicin, measured here: viability with 2 uM doxorubicin, stronger effect = lower value
[8] = H69AR cells, compound alone cytotoxicity

Structure (SMILES) | viability [1] | viability [2] | viability [3] | differential viability (reversal) ([4]; H69AR cells + 2 uM doxorubicin) | viability [4, 7] | viability [4, 8] | inhibition [5] | inhibition [6]
O=C(Nc1ccccc1C(=O)O)c1cccc(NC(=O)c2ccc(Br)o2)c1 | 91% (inactive) | 80% (inactive) | 102% (inactive) | 7.51% (inactive) | 94.4% | 102% | -10.8% (inactive) | -1.82% (inactive)
CC(C)CNS(=O)(=O)c1ccc(CCC(=O)NCc2ccco2)cc1 | 113% (inactive) | 88.6% (inactive) | 84.5% (inactive) | -3.21% (inactive) | 87.7% | 84.5% | -4.93% (inactive) | 1.29% (inactive)
O=C(NCc1ccco1)c1ccccc1Nc1ccc(F)cc1 | 80% (inactive) | 97.1% (inactive) | 79.2% (inactive) | 5.57% (inactive) | 73.6% | 79.2% | -7.03% (inactive) | -7.09% (inactive)
Cc1cc(C)n(C(C)n2nc(C)cc2C)n1 | 107% (inactive) | 103% (inactive) | 87.8% (inactive) | 9.01% (inactive) | 78.8% | 87.8% | -7.87% (inactive) | -0.91% (inactive)
CC(CC(=O)NCc1ccccc1)C1CCCO1 (stereo not drawn) | 130% (inactive) | 102% (inactive) | 93.4% (inactive) | 2.22% (inactive) | 91.2% | 93.4% | -2.21% (inactive) | 4.75% (inactive)
COc1ccc(Cl)cc1NC(=O)CSc1nncn1-c1cccnc1 | 92% (inactive) | 102% (inactive) | 88.3% (inactive) | 2.01% (inactive) | 86.3% | 88.3% | -7.07% (inactive) | -3.27% (inactive)
C=CCN1C(=O)CS/C1=N/c1nccs1 | 65% (inactive) | 96.5% (inactive) | 98.4% (inactive) | 1.4% (inactive) | 97% | 98.4% | -8.9% (inactive) | -1.13% (inactive)
COCCNC(=O)NC(=O)COC(=O)Cc1ccc2c(c1)OCCO2 | 81% (inactive) | 111% (inactive) | 99.2% (inactive) | 6.6% (inactive) | 92.6% | 99.2% | -2.88% (inactive) | 3.82% (inactive)
Cc1cnc(NC(=O)C2=C(O)c3ccccc3S(=O)(=O)N2C)s1 | 102% (inactive) | 84% (inactive) | 89.9% (inactive) | 0.62% (inactive) | 89.3% | 89.9% | 3.51% (inactive) | -2.83% (inactive)
Cn1cnnc1Sc1nc2c(c(=O)n(C)c(=O)n2C)n1Cc1ccccc1Cl | 72% (inactive) | 98.5% (inactive) | 90.3% (inactive) | -2.15% (inactive) | 92.4% | 90.3% | -3.7% (inactive) | 0.91% (inactive)
NCCCCCc1nnc(SC/C=C/c2ccccc2)o1 | 99% (inactive) | 73.8% (inactive) | 89.9% (inactive) | 3.04% (inactive) | 86.9% | 89.9% | -6.85% (inactive) | 18.2% (inactive)
Cc1cc(C)n2nc[n+](C)c2n1 | 88% (inactive) | 106% (inactive) | 96.4% (inactive) | 11.4% (inactive) | 84.9% | 96.4% | 2.86% (inactive) | 0.98% (inactive)
COc1ccc(C(=O)Nc2ccc(S(=O)(=O)Nc3onc(C)c3C)cc2)cc1 | 91% (inactive) | 108% (inactive) | 117% (inactive) | 23.6% (inactive) | 93.4% | 117% | -2.03% (inactive) | -0.91% (inactive)
O=C(O)c1cc2cc(F)ccc2[nH]1 | 110% (inactive) | 78.4% (inactive) | 94.5% (inactive) | -17.1% (inactive) | 112% | 94.5% | -1.82% (inactive) | -4.67% (inactive)
COc1cccc(N2CCN(CC(=O)c3c[nH]c4ccc(OC)cc34)CC2C)c1 (stereo not drawn) | 104% (inactive) | 83.9% (inactive) | 70.4% (inactive) | -11.7% (inactive) | 82.1% | 70.4% | -5.33% (inactive) | -1.45% (inactive)
Cc1cc(NC(=O)c2ccccc2)ncc1NC(=O)c1ccco1 | 94% (inactive) | 96.2% (inactive) | 109% (inactive) | 9.27% (inactive) | 99.9% | 109% | -4.42% (inactive) | 0.32% (inactive)
c1ccc(Cn2ncc3c2ncn2c(-c4ccncc4)nnc32)cc1 | 99% (inactive) | 95.3% (inactive) | 95% (inactive) | -1.95% (inactive) | 96.9% | 95% | -8.77% (inactive) | -6.77% (inactive)
O=C(COC(=O)CCOc1ccccc1)Nc1ccc(Cl)cn1 | 75% (inactive) | 102% (inactive) | 91% (inactive) | -17% (inactive) | 108% | 91% | -2.74% (inactive) | -4.36% (inactive)

Structure (SMILES) | viability [1] | viability [2] | viability [3] | differential viability (reversal) ([4]; H69AR cells + 2 uM doxorubicin) | viability [4, 7] | viability [4, 8] | inhibition [5] | inhibition [6]
Cc1nc2ccccn2c(=O)c1CCN1CCC(C(=O)c2ccc(F)cc2)CC1 | 75% (inactive) | 83.6% (inactive) | 86.3% (inactive) | -15.1% (inactive) | 101% | 86.3% | 1.69% (inactive) | 17.2% (inactive)
O=C1C2CCCN2C(c2ccccc2)N1c1ccc(Cl)cc1 (stereo not drawn) | 110% (inactive) | 79.1% (inactive) | 104% (inactive) | 19% (inactive) | 85.2% | 104% | -4.67% (inactive) | -5.82% (inactive)
CCOc1ccccc1C1N(c2ccc(F)cc2)C(=O)C2CCCN21 (stereo not drawn) | 109% (inactive) | 111% (inactive) | 99% (inactive) | 19.2% (inactive) | 79.8% | 99% | -4.4% (inactive) | 2.18% (inactive)
O=C(Nc1sccc1C(=O)NCc1ccco1)c1cccnc1 | 90% (inactive) | 96.8% (inactive) | 79.6% (inactive) | -4.98% (inactive) | 84.5% | 79.6% | -0.55% (inactive) | 2.55% (inactive)
COc1ccccc1NC(=O)N(Cc1ccco1)Cc1cc2cccc(C)c2[nH]c1=O | 90% (inactive) | 70.9% (inactive) | 75.8% (inactive) | 1.06% (inactive) | 74.7% | 75.8% | -8.27% (inactive) | -1.45% (inactive)
CCCCOC(=O)Nc1nccs1 | 101% (inactive) | 107% (inactive) | 103% (inactive) | 1.28% (inactive) | 101% | 103% | -5.33% (inactive) | -3.27% (inactive)
Cc1ccccc1Nc1cc2ccccc2c(=O)[nH]1 | 95.5% (inactive) | 63.8% (inactive) | 102% (inactive) | 2.71% (inactive) | 99.5% | 102% | 4.61% (inactive) | 17.8% (inactive)
CCOc1cccc2cc(C(=O)N3CCN(C/C=C/c4ccccc4)CC3)c(=O)oc12 | 89% (inactive) | 106% (inactive) | 91.4% (inactive) | 22.8% (inactive) | 68.6% | 91.4% | -5.68% (inactive) | -4.73% (inactive)
CS(=O)(=O)N(CC(=O)NCc1ccncc1)Cc1ccc(Cl)cc1 | 104% (inactive) | 101% (inactive) | 98.3% (inactive) | 0.52% (inactive) | 97.8% | 98.3% | -8.36% (inactive) | 0.81% (inactive)
COc1ccc(CNc2nc3nc(C)c(Cl)c(C)n3n2)cc1OC | 97% (inactive) | 104% (inactive) | 92.6% (inactive) | 3.22% (inactive) | 89.4% | 92.6% | -6.35% (inactive) | -6.73% (inactive)
CC(C)OC(=O)CCCCCN1C(=O)CSC1=S | 108% (inactive) | 86.7% (inactive) | 68.2% (inactive) | -7.49% (inactive) | 75.7% | 68.2% | -0.67% (inactive) | -6.13% (inactive)
O=C(Nc1nc(-c2cccs2)cs1)c1cccc(S(=O)(=O)N2CCCCC2)c1 | 194% (inactive) | 67.2% (inactive) | 66.8% (inactive) | -5.37% (inactive) | 72.2% | 66.8% | 3.9% (inactive) | 1.64% (inactive)
Clc1ccc2c(c1)[C@H]1OCC[C@H]1[C@@H](c1ccco1)N2 | 104% (inactive) | 89.6% (inactive) | 86% (inactive) | 0.43% (inactive) | 85.6% | 86% | -0.13% (inactive) | -5.83% (inactive)
COC(=O)c1ccc2c(c1)nc(C)n2CCO | 104% (inactive) | 118% (inactive) | 99.4% (inactive) | 9.26% (inactive) | 90.1% | 99.4% | -3.78% (inactive) | -2% (inactive)
CC1(C)C(c2cccs2)=[N+]([O-])C2(CCCCC/C2=N\O)N1O (stereo not drawn) | 99% (inactive) | 101% (inactive) | 110% (inactive) | 18.4% (inactive) | 91.8% | 110% | -7.95% (inactive) | -1.27% (inactive)
CCOc1ccc(S(=O)(=O)Nc2ccc(Cl)cn2)c(C)c1C | 121% (inactive) | 91% (inactive) | 87.6% (inactive) | -2.8% (inactive) | 90.4% | 87.6% | -5.06% (inactive) | 4.43% (inactive)
COC(=O)CCn1nnc(-c2ccc(C)cc2)n1 | 90% (inactive) | 109% (inactive) | 94.1% (inactive) | 3.69% (inactive) | 90.4% | 94.1% | -6% (inactive) | -2.91% (inactive)
CCOc1cc(C(=O)N(C)Cc2cc3cc(OC)ccc3[nH]c2=O)cc(OCC)c1OCC | 88% (inactive) | 114% (inactive) | 95.1% (inactive) | -1.01% (inactive) | 96.2% | 95.1% | -4.46% (inactive) | 17.3% (inactive)
